Legend:
HT-29 xenograft = assay: In vivo antitumor effect in human HT-29 xenograft model; parameters: species or system NMRI:nu/nu female mice; conditions: or., 40 mg/kg/inj
Procedure, shortened: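 5-FU-resistant human HT-29 colon carcinoma cells were implanted subcutaneously in female nude mice. Dosing began at palpable tumour size on a q4dx3 schedule. Tumour volumes of treated mice (T) were compared with PBS-treated controls (C). Animals were killed once tumours exceeded 1 cm3.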

[1] = HPLC analysis of extracellular cleavage of prodrugs to nucleosides in the medium; type: in vitro ADME; conditions: after 24 h incubation with 100 µM prodrug
Procedure, shortened: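 Cells were exposed to prodrug for 24 h. Medium above the cells was sampled after centrifugation, deproteinized with TCA and neutralized, then analysed by HPLC-UV for parent drug, FdUrd and ETC. Means of 3–5 independent experiments ± SEM.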

[2] = In vivo toxicity in HT-29 xenograft mice; parameters: species or system NMRI:nu/nu female mice; conditions: i.v. and oral treatment
[3] = LC-MS/MS detection of ETC and ETC-nucleotides in tumor and liver tissue; type: in vivo, NMRI:nu/nu female mice; conditions: 2 h after administration
Procedure, shortened: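 Subcutaneous HT-29 xenografts were grown in female NMRI nude mice. Tumour and liver were taken 2 h after prodrug administration. ETC and its nucleotides were quantified by LC-MS/MS in MRM mode (transition 268.2/112.2).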

[4] = biological target: thymidylate synthase (TS) in intact FM3A/0 cells (Mus musculus, UniProt P07607); assay: TS in situ activity assay; type: cell-based, murine; conditions: 24 h exposure to 0.5 µM
thymidylate synthase (TS) in intact FM3A/0 cells, sequence (P07607 whole entry): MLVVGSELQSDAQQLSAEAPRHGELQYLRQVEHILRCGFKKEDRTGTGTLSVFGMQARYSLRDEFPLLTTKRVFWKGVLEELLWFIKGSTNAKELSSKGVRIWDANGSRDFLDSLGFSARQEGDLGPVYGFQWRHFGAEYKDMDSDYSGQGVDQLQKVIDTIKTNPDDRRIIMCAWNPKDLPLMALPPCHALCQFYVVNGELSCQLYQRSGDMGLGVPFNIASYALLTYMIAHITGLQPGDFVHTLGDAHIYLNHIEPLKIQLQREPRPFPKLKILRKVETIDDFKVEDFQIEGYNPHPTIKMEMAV

| Compound | Evaluation (in vivo activity) (HT-29 xenograft) | parent drug still present in the medium [1] | haematological side effects [2] | ETC and ETC-nucleotide accumulation in liver tissue [3] | ETC-nucleoside and ETC-nucleotide accumulation in tumor tissue ([3]; HT-29 xenograft) | inhibition of thymidylate synthase (TS) in situ [4] |
| --- | --- | --- | --- | --- | --- | --- |
| C#C[C@@]1(O)[C@@H](COP(=O)(O)OC[C@H]2O[C@@H](n3cc(F)c(=O)[nH]c3=O)C[C@@H]2O)O[C@@H](n2ccc(N)nc2=O)[C@@H]1O [ETC-FdUrd, 3′-C-Ethynylcytidylyl-(5′➔5′)-5-fluoro-2′-deoxyuridine] | orally active | More than 60% | did not result in any haematological side effects | accumulated in the liver tissue | accumulated to a high extent in the tumor tissue |  |
| O=c1[nH]c(=O)n([C@H]2C[C@H](O)[C@@H](CO)O2)cc1F [FdUrd, 5-fluoro-2′-deoxyuridine] |  |  |  |  |  | inhibited almost completely |
